Assay results: ChEMBL document CHEMBL5724801, “EUbOPEN Chemogenomics Library - Multiplex” (2024)
Values joined by “and” are separate entries in the source; they are usually repeats but may differ in a detail not shown here. Identical values can stand only once.

Experiments:
Fibroblast = experiment: Multiplex assay against human fibroblast; type: toxicity, cell-based
Summary of the method: (§1)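 With compound added, live cells were imaged on a CQ1 microscope at 37°C and 5% CO2; staining with Hoechst33342, BioTracker Green Microtubule Cytoskeleton Dye, MitoTracker Red and Annexin V Alexa Fluor 680 had been done at seeding. The CellPathfinder machine-learning gating scheme split cells into Hoechst high-intensity objects or normal cells, normal cells into healthy, pyknosed or fragmented nuclei, and pyknosed cells into mitotic or apoptotic. The tubulin, mitochondrial-mass and membrane-permeability phenotypes are per cents of healthy-nucleus cells.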

U2OS = experiment: Multiplex assay against U2OS; type: toxicity, cell-based; details: human; summary of the method: as §1
[1] = 24 h, 10 µM, compound concentration 10 uM
[2] = 48 h, 1 µM, compound concentration 1 uM
[3] = 48 h, 10 µM, compound concentration 10 uM
[4] = 12 h, 1 µM, compound concentration 1 uM
[5] = 12 h, 10 µM, compound concentration 10 uM
[6] = 24 h, 1 µM, compound concentration 1 uM

SMILES: O=C(Nc1ccccc1Cl)c1cnc2ccc(C3CCNCC3)cn12.O=C(O)C(=O)O
- Population Membrane Permeable-Phenotype (%) (Fibroblast; [1]): 6.78% and 10.53%
- Population Mitochondria Different-Phenotype (%) (Fibroblast; [1]): 28.81% and 18.05%
- Population Mitotic Cells (%) (Fibroblast; [1]): 64.71% and 62.34%
- Population Normal (%) (Fibroblast; [1]): 100%
- Population Pyknosed Nuclei (%) (Fibroblast; [1]): 19.43% and 36.15%
- Population Tubulin-Different-Phenotype (%) (Fibroblast; [1]): 49.15% and 60.9%
- Total Cell Count (Fibroblast; [1]): 175 and 213
- Population Fragmented Nuclei (%) (Fibroblast; [2]): 11.26% and 5.24%
- Population Healthy Nuclei (%) (Fibroblast; [2]): 79.73% and 81.22%
- Population Hoechst High Intensity Objects (%) (Fibroblast; [2]): 0%
- Population Membrane Permeable-Phenotype (%) (Fibroblast; [2]): 2.26% and 5.91%
- Population Mitochondria Different-Phenotype (%) (Fibroblast; [2]): 7.91% and 2.15%
- Population Mitotic Cells (%) (Fibroblast; [2]): 90% and 64.52%
- Population Normal (%) (Fibroblast; [2]): 100%
- Population Pyknosed Nuclei (%) (Fibroblast; [2]): 9.01% and 13.54%
- Population Tubulin-Different-Phenotype (%) (Fibroblast; [2]): 12.43% and 28.49%
- Total Cell Count (Fibroblast; [2]): 222 and 229
- Population Apoptotic (%) (Fibroblast; [3]): 33.33% and 60.38%
- Population Fragmented Nuclei (%) (Fibroblast; [3]): 10.9% and 1.94%
- Population Healthy Nuclei (%) (Fibroblast; [3]): 75.64% and 63.87%
- Population Hoechst High Intensity Objects (%) (Fibroblast; [3]): 0% and 0.64%
- Population Mitochondria Different-Phenotype (%) (Fibroblast; [3]): 13.56% and 16.16%
- Population Mitotic Cells (%) (Fibroblast; [3]): 66.67% and 39.62%
- Population Normal (%) (Fibroblast; [3]): 100% and 99.36%
- Population Pyknosed Nuclei (%) (Fibroblast; [3]): 13.46% and 34.19%
- Population Tubulin-Different-Phenotype (%) (Fibroblast; [3]): 50.85% and 74.75%
- Total Cell Count (Fibroblast; [3]): 156
- Population Apoptotic (%) (U2OS; [4]): 34.62% and 26.09%
- Population Fragmented Nuclei (%) (U2OS; [4]): 1.77% and 0.57%
- Population Healthy Nuclei (%) (U2OS; [4]): 86.73% and 86.21%
- Population Hoechst High Intensity Objects (%) (U2OS; [4]): 0%
- Population Membrane Permeable-Phenotype (%) (U2OS; [4]): 0.77% and 5.33%
- Population Mitochondria Different-Phenotype (%) (U2OS; [4]): 0% and 4%
- Population Mitotic Cells (%) (U2OS; [4]): 65.38% and 73.91%
- Population Normal (%) (U2OS; [4]): 100%
- Population Pyknosed Nuclei (%) (U2OS; [4]): 11.5% and 13.22%
- Population Tubulin-Different-Phenotype (%) (U2OS; [4]): 0.26% and 0.67%
- Total Cell Count (U2OS; [4]): 452 and 174
- Population Apoptotic (%) (U2OS; [5]): 36.51% and 44.74%
- Population Fragmented Nuclei (%) (U2OS; [5]): 2.48% and 4.95%
- Population Healthy Nuclei (%) (U2OS; [5]): 81.93% and 76.24%
- Population Hoechst High Intensity Objects (%) (U2OS; [5]): 0%
- Population Membrane Permeable-Phenotype (%) (U2OS; [5]): 2.42% and 7.79%
- Population Mitochondria Different-Phenotype (%) (U2OS; [5]): 0% and 9.09%
- Population Mitotic Cells (%) (U2OS; [5]): 63.49% and 55.26%
- Population Normal (%) (U2OS; [5]): 100%
- Population Pyknosed Nuclei (%) (U2OS; [5]): 15.59% and 18.81%
- Population Tubulin-Different-Phenotype (%) (U2OS; [5]): 5.14% and 3.25%
- Total Cell Count (U2OS; [5]): 404 and 202
- Population Apoptotic (%) (U2OS; [6]): 38.71% and 50%
- Population Fragmented Nuclei (%) (U2OS; [6]): 2.92% and 3.06%
- Population Healthy Nuclei (%) (U2OS; [6]): 81.98% and 83.84%
- Population Hoechst High Intensity Objects (%) (U2OS; [6]): 0%
- Population Membrane Permeable-Phenotype (%) (U2OS; [6]): 0.79% and 4.17%
- Population Mitochondria Different-Phenotype (%) (U2OS; [6]): 0% and 3.12%
- Population Mitotic Cells (%) (U2OS; [6]): 61.29% and 50%
- Population Normal (%) (U2OS; [6]): 100%
- Population Pyknosed Nuclei (%) (U2OS; [6]): 15.1% and 13.1%
- Population Tubulin-Different-Phenotype (%) (U2OS; [6]): 0.59% and 1.56%
- Total Cell Count (U2OS; [6]): 616 and 229
- Population Apoptotic (%) (U2OS; [1]): 50% and 42.31%
- Population Fragmented Nuclei (%) (U2OS; [1]): 3.44% and 5.18%
- Population Healthy Nuclei (%) (U2OS; [1]): 75.51% and 63.75%
- Population Hoechst High Intensity Objects (%) (U2OS; [1]): 0.2% and 0.4%
- Population Membrane Permeable-Phenotype (%) (U2OS; [1]): 2.14% and 8.12%
- Population Mitochondria Different-Phenotype (%) (U2OS; [1]): 0.8% and 10.62%
- Population Mitotic Cells (%) (U2OS; [1]): 50% and 57.69%
- Population Normal (%) (U2OS; [1]): 99.8% and 99.6%
- Population Pyknosed Nuclei (%) (U2OS; [1]): 21.05% and 31.08%
- Population Tubulin-Different-Phenotype (%) (U2OS; [1]): 4.02% and 2.5%
- Total Cell Count (U2OS; [1]): 495 and 252
- Population Apoptotic (%) (U2OS; [2]): 50.86% and 56.25%
- Population Fragmented Nuclei (%) (U2OS; [2]): 4.49% and 3.81%
- Population Healthy Nuclei (%) (U2OS; [2]): 84.2% and 83.11%
- Population Hoechst High Intensity Objects (%) (U2OS; [2]): 0% and 0.27%
- Population Membrane Permeable-Phenotype (%) (U2OS; [2]): 2.09% and 5.57%
- Population Mitochondria Different-Phenotype (%) (U2OS; [2]): 0% and 0.98%
- Population Mitotic Cells (%) (U2OS; [2]): 49.14% and 43.75%
- Population Normal (%) (U2OS; [2]): 100% and 99.73%
- Population Pyknosed Nuclei (%) (U2OS; [2]): 11.32% and 13.08%
- Population Tubulin-Different-Phenotype (%) (U2OS; [2]): 0.93% and 2.3%
- Total Cell Count (U2OS; [2]): 1025 and 368
- Population Apoptotic (%) (U2OS; [3]): 54.92% and 58.04%
- Population Fragmented Nuclei (%) (U2OS; [3]): 4.59% and 4.38%
- Population Healthy Nuclei (%) (U2OS; [3]): 68.57% and 60.62%
- Population Hoechst High Intensity Objects (%) (U2OS; [3]): 0.96% and 0%
- Population Membrane Permeable-Phenotype (%) (U2OS; [3]): 5.07% and 11.34%
- Population Mitochondria Different-Phenotype (%) (U2OS; [3]): 0.81% and 4.64%
- Population Mitotic Cells (%) (U2OS; [3]): 45.08% and 41.96%
- Population Normal (%) (U2OS; [3]): 99.04% and 100%
- Population Pyknosed Nuclei (%) (U2OS; [3]): 26.84% and 35%
- Population Tubulin-Different-Phenotype (%) (U2OS; [3]): 3.45% and 9.28%
- Total Cell Count (U2OS; [3]): 726 and 320
